The source made the active and inactive calls. The calls are words filed in the database; no cut-off is given here.

Data set [1] can be described thus: Effect on total Smad3 expression in TGFbeta1-stimulated Sprague-Dawley rat cardiac fibroblasts at 10 uM measured after 5 to 30 mins by Western blot analysis. The data set is classed as ADME. A general note: A western blot detects proteins with antibodies after separation by electrophoresis.
For data set [2], the system named is Rattus norvegicus. Kind of data set: Antifibrotic activity in abdominal aortic constriction Sprague-Dawley rat model of cardiac fibrosis assessed as systolic left ventricular posterior wall thickness at 5 mg/kg, ip administered once daily for 4 weeks measured post-last dose by echocardiography (reference value: 3.62 +/- 0.26 mm). It is filed as functional.
For data set [3], the system named is Rattus norvegicus. Kind of data set: Antifibrotic activity in abdominal aortic constriction Sprague-Dawley rat model of cardiac fibrosis assessed as systolic left ventricular internal diameter at 5 mg/kg, ip administered once daily for 4 weeks measured post-last dose by echocardiography (reference value: 3.99 +/- 0.41 mm). The data set is classed as functional.

Data set [4] concerns Rattus norvegicus. Kind of data set: Antifibrotic activity in abdominal aortic constriction Sprague-Dawley rat model of cardiac fibrosis assessed as ejection fraction at 5 mg/kg, ip administered once daily for 4 weeks measured post-last dose by echocardiography (reference value: 79.59 +/- 3.13%). It is filed as functional.
Data set [5] deals with Rattus norvegicus. Kind of data set: Antifibrotic activity in abdominal aortic constriction Sprague-Dawley rat model of cardiac fibrosis assessed as diastolic left ventricular anterior wall thickness at 5 mg/kg, ip administered once daily for 4 weeks measured post-last dose by echocardiography (reference value: 2.48 +/- 0.42 mm). It is filed as functional.
In data set [6] the test system is Rattus norvegicus. Kind of data set: Antifibrotic activity in abdominal aortic constriction Sprague-Dawley rat model of cardiac fibrosis assessed as down regulation of alpha-SMA expression in heart at 5 mg/kg, ip administered once daily for 4 weeks measured post-last dose by Western blot analysis. It is filed as functional, organism-based. The essentials:
(§1)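 AAC rats dosed ip daily for 4 weeks, n=8 per group. Hearts homogenized in lysis buffer with protease and phosphatase inhibitors and spun at 12,000 rpm for 30 min at 4 °C. Nuclear and cytoplasmic fractions prepared with a kit. Protein measured by BCA; 30 µg run on 10% SDS-PAGE, transferred to PVDF and immunoblotted; bands quantified by densitometry.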

Data set [7] concerns the target T1, TGF-beta receptor type-1 (Rattus norvegicus) (UniProt P80204).
T1 sequence (whole entry): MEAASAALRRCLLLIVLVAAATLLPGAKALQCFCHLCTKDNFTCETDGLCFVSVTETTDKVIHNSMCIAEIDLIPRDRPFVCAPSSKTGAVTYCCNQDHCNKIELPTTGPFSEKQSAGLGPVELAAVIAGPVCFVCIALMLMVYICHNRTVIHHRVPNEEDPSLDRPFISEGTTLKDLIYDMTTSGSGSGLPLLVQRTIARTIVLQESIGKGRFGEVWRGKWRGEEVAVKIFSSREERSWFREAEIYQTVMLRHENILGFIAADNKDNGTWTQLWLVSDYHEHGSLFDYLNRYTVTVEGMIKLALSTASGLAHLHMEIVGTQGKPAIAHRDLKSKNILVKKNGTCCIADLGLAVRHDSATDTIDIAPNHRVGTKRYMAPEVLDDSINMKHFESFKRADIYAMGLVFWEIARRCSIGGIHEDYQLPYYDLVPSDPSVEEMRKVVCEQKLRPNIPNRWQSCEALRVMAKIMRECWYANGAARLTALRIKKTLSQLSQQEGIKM
Kind of data set: Inhibition of TGFbeta1 receptor in TGFbeta1-stimulated Sprague-Dawley rat cardiac fibroblasts assessed as reduction in Smad3 phosphorylation at 10 uM measured after 5 to 30 mins by Western blot analysis.

Data set [8] deals with Rattus norvegicus. Kind of data set: Antifibrotic activity in abdominal aortic constriction Sprague-Dawley rat model of cardiac fibrosis assessed as systolic left ventricular anterior wall thickness at 5 mg/kg, ip administered once daily for 4 weeks measured post-last dose by echocardiography (reference value: 3.92 +/- 0.42 mm). The data set is classed as functional.
In data set [9] the test system is Rattus norvegicus. Kind of data set: Antifibrotic activity in abdominal aortic constriction Sprague-Dawley rat model of cardiac fibrosis assessed as reduction in Smad3 phosphorylation in heart at 5 mg/kg, ip administered once daily for 4 weeks measured post-last dose by Western blot analysis. It is filed as functional, organism-based. Put shortly: as §1
The test system of data set [10] is Rattus norvegicus. Kind of data set: Antifibrotic activity in abdominal aortic constriction Sprague-Dawley rat model of cardiac fibrosis assessed as reduction in Smad3 nuclear translocation in heart at 5 mg/kg, ip administered once daily for 4 weeks measured post-last dose by Western blot analysis. It is filed as functional, organism-based. Put shortly: as §1

Data set [11] concerns Rattus norvegicus. Kind of data set: Antifibrotic activity in abdominal aortic constriction Sprague-Dawley rat model of cardiac fibrosis assessed as reduction in Smad2 nuclear translocation in heart at 5 mg/kg, ip administered once daily for 4 weeks measured post-last dose by Western blot analysis. It is filed as functional, organism-based. Put shortly: as §1
Data set [12] deals with Rattus norvegicus. Kind of data set: Antifibrotic activity in abdominal aortic constriction Sprague-Dawley rat model of cardiac fibrosis assessed as down regulation of fibronectin expression in heart at 5 mg/kg, ip administered once daily for 4 weeks measured post-last dose by Western blot analysis. The data set is classed as functional, organism-based. The essentials:
as §1

The species named for data set [13] is Rattus norvegicus. Kind of data set: Effect on TGFbeta1 receptor expression in TGFbeta1-stimulated Sprague-Dawley rat cardiac fibroblasts at 2.5 to 10 uM measured after 5 mins by Western blot analysis. It is filed as functional.
The nature of data set [14]: Cytotoxicity against Sprague-Dawley rat cardiac fibroblasts assessed as reduction in cell viability at 25 uM measured after 48 hrs by MTT assay. Put shortly:
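Primary adult male SD rat cardiac fibroblasts at passages 2–4, 5000 cells per well. Treated for 48 h, then MTT (5 mg/mL) for 4 h. Formazan dissolved in DMSO and absorbance read at 570 nm. Triplicate wells, three independent experiments.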

In data set [15] the test system is Rattus norvegicus. Kind of data set: Antifibrotic activity in abdominal aortic constriction Sprague-Dawley rat model of cardiac fibrosis assessed as decrease in heart alpha-SMA level at 5 mg/kg, ip administered once daily for 4 weeks measured post-last dose by immunohistochemical analysis relative to control. It is filed as functional. Set-up: scale not given: the % may be the effect or the level left. Put shortly: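 Male SD rats (200–250 g) with abdominal aortic constriction (suture tied over a 21-G probe above the renal arteries), under pentobarbital 30 mg/kg ip. Dosed ip daily for 4 weeks. Vehicle was saline with 0.5% DMSO and 5% Kolliphor HS 15. Groups: sham, AAC, AAC+nifedipine 10 mg/kg, n=8 each. Formalin-fixed paraffin sections 4 µm thick; FN and α-SMA by immunohistochemistry, collagen by Masson's trichrome; stained area measured.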

The test system of data set [16] is Rattus norvegicus. Kind of data set: Antifibrotic activity in abdominal aortic constriction Sprague-Dawley rat model of cardiac fibrosis assessed as reduction in Smad3 phosphorylation in heart at 5 mg/kg, ip administered once daily for 4 weeks measured post-last dose by immunohistochemical analysis. The data set is classed as functional, organism-based. The essentials: (§2)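 AAC rats dosed ip daily for 4 weeks, n=8 per group. Phospho-Smad2/3 stained by immunohistochemistry on 4 µm paraffin heart sections. Stained area summed over 6 fields per rat for statistics.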

The test system of data set [17] is Rattus norvegicus. Kind of data set: Antifibrotic activity in abdominal aortic constriction Sprague-Dawley rat model of cardiac fibrosis assessed as reduction in Smad2 phosphorylation in heart at 5 mg/kg, ip administered once daily for 4 weeks measured post-last dose by immunohistochemical analysis. The data set is classed as functional, organism-based. The essentials: as §2

For data set [18], the system named is Rattus norvegicus. Kind of data set: Antifibrotic activity in abdominal aortic constriction Sprague-Dawley rat model of cardiac fibrosis assessed as fractional shortening at 5 mg/kg, ip administered once daily for 4 weeks measured post-last dose by echocardiography (reference value: 48.17 +/- 4.69%). It is filed as functional.
Data set [19] has as its target T1, TGF-beta receptor type-1 (Rattus norvegicus). Kind of data set: Inhibition of TGFbeta1 receptor in TGFbeta1-stimulated Sprague-Dawley rat cardiac fibroblasts assessed as reduction in collagen 3 expression measured after 12 hrs by Western blot analysis. The essentials:
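Primary rat cardiac fibroblasts (passages 2–4, 3×10^5 per well) treated with compound plus 10 ng/mL TGFβ1 for 12 h; tested at 2.5, 5 and 10 µM. Lysates run on 10% SDS-PAGE (30 µg protein), probed for FN, α-SMA and collagen I/III, and quantified by densitometry against GAPDH. N=3 independent experiments.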

Turning to `C=C(C)[C@@H]1C/C=C(\C)C(=O)CCC2=C[C@@H]1OC2=O`, the Activity result in data set [1] is “Non-Toxic”; with Rattus norvegicus [2], 3.23 mm; in the data set on Rattus norvegicus [3], 4.74 mm; in the data set with Rattus norvegicus [4], 71.38%; with Rattus norvegicus [5], 2.11 mm; in the data set with Rattus norvegicus [8], 3.46 mm. The Activity entry is on record as “Non-Toxic” in [14], 88.8% with Rattus norvegicus [15] and 42.54% with Rattus norvegicus [18]. Further, the outcome with Rattus norvegicus [6], in the data set with Rattus norvegicus [9], in the data set on Rattus norvegicus [10], with Rattus norvegicus [11], in the data set with Rattus norvegicus [12] and in the data set on Rattus norvegicus [16] was Active. Further, in the data set on Rattus norvegicus [17], the result was Active. The inhibition result in data set [7] is “Active”. For the same molecule, the outcome in the data set filed under Rattus norvegicus [13] was inactive. The inhibition result in [19] was “Dose-dependent effect”.

The record behind these values is ChEMBL document CHEMBL4373718, “Germacrane Sesquiterpenoids as a New Type of Anticardiac Fibrosis Agent Targeting Transforming Growth Factor β Type I Receptor” (J Med Chem, 2019).
